In ChEMBL document CHEMBL4689842, “EUbOPEN Chemogenomics Library wave 1” (2021):

Test system: Fibroblast
Test: Multiplex assay against human fibroblast
Type: toxicity, cell-based
Outline: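 Phenotypes for tubulin, mitochondrial mass and membrane permeability are expressed as per cents of healthy-nucleus cells. Cells were stained live at seeding with Hoechst33342, BioTracker Green Microtubule Cytoskeleton Dye, MitoTracker Red and Annexin V Alexa Fluor 680, then imaged after compound addition on a CQ1 microscope at 37°C and 5% CO2. Machine-learning gating in CellPathfinder separated Hoechst high-intensity objects from normal cells, divided normal cells by nuclear state (healthy, pyknosed, fragmented) and divided pyknosed cells into mitotic or apoptotic.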

[1] = 12 h, 1 µM, compound concentration 1 uM, replicate 1
[2] = 12 h, 1 µM, compound concentration 1 uM, replicate 2
[3] = 12 h, 10 µM, compound concentration 10 uM, replicate 1
[4] = 12 h, 10 µM, compound concentration 10 uM, replicate 2
[5] = 24 h, 1 µM, compound concentration 1 uM, replicate 1
[6] = 24 h, 1 µM, compound concentration 1 uM, replicate 2
[7] = 24 h, 10 µM, compound concentration 10 uM, replicate 1
[8] = 24 h, 10 µM, compound concentration 10 uM, replicate 2
[9] = 48 h, 1 µM, compound concentration 1 uM, replicate 1
[10] = 48 h, 1 µM, compound concentration 1 uM, replicate 2
[11] = 48 h, 10 µM, compound concentration 10 uM, replicate 1
[12] = 48 h, 10 µM, compound concentration 10 uM, replicate 2

With `COc1cc2ncn(-c3cc(OCc4ccccc4C(F)(F)F)c(C(N)=O)s3)c2cc1OC` [GW843682X] the “Population Apoptotic (%)” value [1] was 62%, the “Population Fragmented Nuclei (%)” value [1] was 29% and the “Population Healthy Nuclei (%)” value [1] was 40%. For the same compound, the “Population Hoechst High Intensity Objects (%)” value [1] was 14%, the “Population Membrane Permeable-Phenotype (%)” value [1] was 28% and the “Population Mitochondria Different-Phenotype (%)” value [1] was 2%. For the same compound, the “Population Mitotic Cells (%)” value [1] was 37%, the “Population Normal (%)” value [1] was 85% and the “Population Pyknosed Nuclei (%)” value [1] was 29%. The “Population Tubulin-Different-Phenotype (%)” value [1] was 54%, the “Total Cell Count” value [1] was 145 and the “Population Apoptotic (%)” value [2] was 50%. For the same compound, the “Population Fragmented Nuclei (%)” value [2] was 9%, the “Population Healthy Nuclei (%)” value [2] was 80% and the “Population Hoechst High Intensity Objects (%)” value [2] was 10%. For the same compound, the “Population Membrane Permeable-Phenotype (%)” value [2] was 12%, the “Population Mitochondria Different-Phenotype (%)” value [2] was 10% and the “Population Mitotic Cells (%)” value [2] was 50%. For the same compound, the “Population Normal (%)” value [2] was 89%, the “Population Pyknosed Nuclei (%)” value [2] was 9% and the “Population Tubulin-Different-Phenotype (%)” value [2] was 20%. The “Total Cell Count” value [2] was 83, the “Population Apoptotic (%)” value [3] was 54% and the “Population Fragmented Nuclei (%)” value [3] was 18%. The “Population Healthy Nuclei (%)” value [3] was 40%, the “Population Hoechst High Intensity Objects (%)” value [3] was 17% and the “Population Membrane Permeable-Phenotype (%)” value [3] was 19%. The “Population Mitochondria Different-Phenotype (%)” value [3] was 29%, the “Population Mitotic Cells (%)” value [3] was 45% and the “Population Normal (%)” value [3] was 82%. For the same compound, the “Population Pyknosed Nuclei (%)” value [3] was 41%, the “Population Tubulin-Different-Phenotype (%)” value [3] was 88% and the “Total Cell Count” value [3] was 182. The “Population Apoptotic (%)” value [4] was 50%, the “Population Fragmented Nuclei (%)” value [4] was 13% and the “Population Healthy Nuclei (%)” value [4] was 75%. The “Population Hoechst High Intensity Objects (%)” value [4] was 6%, the “Population Membrane Permeable-Phenotype (%)” value [4] was 25% and the “Population Mitochondria Different-Phenotype (%)” value [4] was 88%. The “Population Mitotic Cells (%)” value [4] was 50%, the “Population Normal (%)” value [4] was 93% and the “Population Pyknosed Nuclei (%)” value [4] was 11%. The “Population Tubulin-Different-Phenotype (%)” value [4] was 98%, the “Total Cell Count” value [4] was 68 and the “Population Apoptotic (%)” value [5] was 61%. The “Population Fragmented Nuclei (%)” value [5] was 27%, the “Population Healthy Nuclei (%)” value [5] was 45% and the “Population Hoechst High Intensity Objects (%)” value [5] was 16%. For the same compound, the “Population Membrane Permeable-Phenotype (%)” value [5] was 28%, the “Population Mitochondria Different-Phenotype (%)” value [5] was 7% and the “Population Mitotic Cells (%)” value [5] was 38%. The “Population Normal (%)” value [5] was 83%, the “Population Pyknosed Nuclei (%)” value [5] was 26% and the “Population Tubulin-Different-Phenotype (%)” value [5] was 66%. The “Total Cell Count” value [5] was 139, the “Population Apoptotic (%)” value [6] was 55% and the “Population Fragmented Nuclei (%)” value [6] was 11%. For the same compound, the “Population Healthy Nuclei (%)” value [6] was 74%, the “Population Hoechst High Intensity Objects (%)” value [6] was 5% and the “Population Membrane Permeable-Phenotype (%)” value [6] was 10%. For the same compound, the “Population Mitochondria Different-Phenotype (%)” value [6] was 19%, the “Population Mitotic Cells (%)” value [6] was 44% and the “Population Normal (%)” value [6] was 94%. For the same compound, the “Population Pyknosed Nuclei (%)” value [6] was 14%, the “Population Tubulin-Different-Phenotype (%)” value [6] was 17% and the “Total Cell Count” value [6] was 85. For the same compound, the “Population Apoptotic (%)” value [7] was 74%, the “Population Fragmented Nuclei (%)” value [7] was 14% and the “Population Healthy Nuclei (%)” value [7] was 41%. For the same compound, the “Population Hoechst High Intensity Objects (%)” value [7] was 21%, the “Population Membrane Permeable-Phenotype (%)” value [7] was 25% and the “Population Mitochondria Different-Phenotype (%)” value [7] was 32%. The “Population Mitotic Cells (%)” value [7] was 25%, the “Population Normal (%)” value [7] was 78% and the “Population Pyknosed Nuclei (%)” value [7] was 43%. The “Population Tubulin-Different-Phenotype (%)” value [7] was 94%, the “Total Cell Count” value [7] was 171 and the “Population Apoptotic (%)” value [8] was 50%. For the same compound, the “Population Fragmented Nuclei (%)” value [8] was 13%, the “Population Healthy Nuclei (%)” value [8] was 69% and the “Population Hoechst High Intensity Objects (%)” value [8] was 9%. For the same compound, the “Population Membrane Permeable-Phenotype (%)” value [8] was 41%, the “Population Mitochondria Different-Phenotype (%)” value [8] was 91% and the “Population Mitotic Cells (%)” value [8] was 50%. For the same compound, the “Population Normal (%)” value [8] was 90%, the “Population Pyknosed Nuclei (%)” value [8] was 17% and the “Population Tubulin-Different-Phenotype (%)” value [8] was 97%. The “Total Cell Count” value [8] was 67, the “Population Apoptotic (%)” value [9] was 52% and the “Population Fragmented Nuclei (%)” value [9] was 39%. For the same compound, the “Population Healthy Nuclei (%)” value [9] was 38%, the “Population Hoechst High Intensity Objects (%)” value [9] was 18% and the “Population Membrane Permeable-Phenotype (%)” value [9] was 21%. The “Population Mitochondria Different-Phenotype (%)” value [9] was 7%, the “Population Mitotic Cells (%)” value [9] was 47% and the “Population Normal (%)” value [9] was 81%. The “Population Pyknosed Nuclei (%)” value [9] was 21%, the “Population Tubulin-Different-Phenotype (%)” value [9] was 65% and the “Total Cell Count” value [9] was 130. The “Population Apoptotic (%)” value [10] was 75%, the “Population Fragmented Nuclei (%)” value [10] was 22% and the “Population Healthy Nuclei (%)” value [10] was 73%. The “Population Hoechst High Intensity Objects (%)” value [10] was 9%, the “Population Membrane Permeable-Phenotype (%)” value [10] was 13% and the “Population Mitochondria Different-Phenotype (%)” value [10] was 1%. The “Population Mitotic Cells (%)” value [10] was 25%, the “Population Normal (%)” value [10] was 90% and the “Population Pyknosed Nuclei (%)” value [10] was 3%. The “Population Tubulin-Different-Phenotype (%)” value [10] was 53%, the “Total Cell Count” value [10] was 120 and the “Population Apoptotic (%)” value [11] was 61%. The “Population Fragmented Nuclei (%)” value [11] was 27%, the “Population Healthy Nuclei (%)” value [11] was 45% and the “Population Hoechst High Intensity Objects (%)” value [11] was 19%. For the same compound, the “Population Membrane Permeable-Phenotype (%)” value [11] was 24%, the “Population Mitochondria Different-Phenotype (%)” value [11] was 13% and the “Population Mitotic Cells (%)” value [11] was 38%. The “Population Normal (%)” value [11] was 80%, the “Population Pyknosed Nuclei (%)” value [11] was 27% and the “Population Tubulin-Different-Phenotype (%)” value [11] was 95%. For the same compound, the “Total Cell Count” value [11] was 177, the “Population Apoptotic (%)” value [12] was 50% and the “Population Fragmented Nuclei (%)” value [12] was 29%. The “Population Healthy Nuclei (%)” value [12] was 55%, the “Population Hoechst High Intensity Objects (%)” value [12] was 16% and the “Population Membrane Permeable-Phenotype (%)” value [12] was 6%. The “Population Mitochondria Different-Phenotype (%)” value [12] was 21%, the “Population Mitotic Cells (%)” value [12] was 50% and the “Population Normal (%)” value [12] was 83%. For the same compound, the “Population Pyknosed Nuclei (%)” value [12] was 14%, the “Population Tubulin-Different-Phenotype (%)” value [12] was 92% and the “Total Cell Count” value [12] was 162.
